The source made the active and inactive calls. The rule behind the calls is not given here.
Columns and labels:
KB = assay: Concentration required to kill human epidermoid KBV1 cell lines containing very high levels of P-glycoprotein after 3 days of continuous exposure; format: functional, cell-based; details: 72 h
How it was run: (§1)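 KB-3-1, KB85 and KBV1 cells were plated at densities set to reach 60–90% confluence at analysis. Compounds were serially diluted in medium as 2× stocks and added in duplicate. After 3 days of incubation, cell survival was read by SRB assay and reported as IC50.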

Bos taurus [1] = species: Bos taurus; assay: Percent inhibition of bovine microtubule-assisted protein (MAP) rich tubulin polymerisation at concentration of 0.3 uM; (result for 2); format: functional
How it was run: (§2)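 Bovine MAP-rich tubulin (final 1.5 mg/mL) was prepared in cold PEM buffer (80 mM NaPIPES pH 6.9, 1 mM MgCl2, 1 mM EGTA) with 1 mM GTP and spun at 12,000g for 10 min at 4 C. It was added to duplicate compound wells (final 0.3 µM); controls held 0.3% DMSO. A340 was read every minute for 60 min at 24 C.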

KB 3-1 = assay: Concentration required to kill human epidermoid KB-3-1 cell lines containing very low levels of P-glycoprotein after 3 days of continuous exposure; format: functional, cell-based; details: KB 3-1, 72 h; how it was run: as §1
Bos taurus [2] = species: Bos taurus; assay: Percent inhibition of bovine microtubule-assisted protein (MAP) rich tubulin polymerisation at concentration of 0.3 uM; format: functional; how it was run: as §2
KB85 (Homo sapiens) = assay: Concentration required to kill human epidermoid KB85 cell lines containing moderate levels of P-glycoprotein after 3 days of continuous exposure; details: KB85, 72 h
Mus musculus [3] = assay: Minimum effective dose against Lox melanoma human xenograft models in athymic mice; format: functional
How it was run: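 Lox melanoma cells (1.5–7 × 10^6) were injected sc into athymic mice. At 80–100 mg tumour mass, animals were randomised into groups of 5 or 10 and dosed iv in saline. Tumour length and width were measured weekly, with mass = (L·W²)/2. Relative tumour growth and %T/C were calculated.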

Mus musculus [4] = assay: Minimum tolerated dose against Lox melanoma human xenograft models in athymic mice; format: functional
Mus musculus [5] = species: Mus musculus; assay: Effect at 4 mpk against DLD1 cell line expressing P-glycoprotein transporter in athymic mice; Active; format: functional, organism-based; details: DLD-1
Mus musculus [6] = species: Mus musculus; assay: Effect at 1.5 mpk against DLD1 cell line expressing P-glycoprotein transporter in athymic mice; Active; format: functional, organism-based; details: DLD-1
Mus musculus [7] = species: Mus musculus; assay: Effect at 1.5 mpk against MX1W cell line expressing P-glycoprotein transporter in athymic mice; Active; format: functional, organism-based
Mus musculus [8] = species: Mus musculus; assay: Effect at 1.5 mpk against HCT-15 cell line expressing P-glycoprotein transporter in athymic mice; Active; format: functional, organism-based
Mus musculus [9] = species: Mus musculus; assay: Effect at 1.6 mpk against DLD1 cell line expressing P-glycoprotein transporter in athymic mice; Active; format: functional, organism-based; details: DLD-1
Mus musculus [10] = species: Mus musculus; assay: Effect at 1.6 mpk against MX1W cell line expressing P-glycoprotein transporter in athymic mice; Active; format: functional, organism-based
Mus musculus [11] = species: Mus musculus; assay: Effect at 1.6 mpk against HCT-15 cell line expressing P-glycoprotein transporter in athymic mice; Active; format: functional, organism-based
Mus musculus [12] = species: Mus musculus; assay: Effect at 2 mpk against DLD1 cell line expressing P-glycoprotein transporter in athymic mice; Active; format: functional, organism-based; details: DLD-1
Mus musculus [13] = species: Mus musculus; assay: Effect at 2 mpk against MX1W cell line expressing P-glycoprotein transporter in athymic mice; Active; format: functional, organism-based
Mus musculus [14] = species: Mus musculus; assay: Effect at 2 mpk against HCT-15 cell line expressing P-glycoprotein transporter in athymic mice; Active; format: functional, organism-based
Mus musculus [15] = species: Mus musculus; assay: Effect at 3 mpk against MX1W cell line expressing P-glycoprotein transporter in athymic mice; Active; format: functional, organism-based
Mus musculus [16] = species: Mus musculus; assay: Effect at 3 mpk against HCT-15 cell line expressing P-glycoprotein transporter in athymic mice; inactive; format: functional, organism-based

SMILES | IC50 (KB) [nM] | Inhibition (Bos taurus [1]) [%] | IC50 (KB 3-1) [nM] | Inhibition (Bos taurus [2]) [%] | IC50 (KB85 (Homo sapiens)) [nM] | also measured
CN[C@H](C(=O)N[C@H](C(=O)N(C)[C@H](/C=C(\C)C(=O)O)C(C)C)C(C)(C)C)C(C)(C)c1ccc(C)cc1 | 55 | 94 | 1.5 | 95 | 2.6 | –
CCc1cccc(C(C)(C)[C@H](NC)C(=O)N[C@H](C(=O)N(C)[C@H](/C=C(\C)C(=O)O)C(C)C)C(C)(C)C)c1 | 62 | 90 | 0.79 | 88 | 1.8 | –
CN[C@H](C(=O)N[C@H](C(=O)N(C)[C@H](/C=C(\C)C(=O)O)C(C)C)C(C)(C)C)C(C)(C)c1cccc(Br)c1 | 148 | 84 | 1.8 | 90 | 4.1 | MED (Mus musculus [3]): 1 mpk; MTD (Mus musculus [4]): 4 mpk; Effect (Mus musculus [5]): Active
CN[C@H](C(=O)N[C@H](C(=O)N(C)[C@H](/C=C(\C)C(=O)O)C(C)C)C(C)(C)C)C(C)(C)c1cccc(F)c1 | 77 | 93 | 1 | 103 | 1.8 | –
CN[C@H](C(=O)N[C@H](C(=O)N(C)[C@H](/C=C(\C)C(=O)O)C(C)C)C(C)(C)C)C(C)(C)c1cccc(C(C)=O)c1 | 370 | 87 | 1.9 | 93 | 5.8 | –
CCOC(=O)/C(C)=C/[C@H](C(C)C)N(C)C(=O)[C@@H](NC(=O)[C@@H](NC)C(C)(C)c1cccc(C)c1)C(C)(C)C | 2410 | 94 | 21.9 | 58 | 525 | –
CN[C@H](C(=O)N[C@H](C(=O)N(C)[C@H](/C=C(\C)C(=O)O)C(C)C)C(C)(C)C)C(C)(C)c1cccc(C)c1 | 19 | 89 | 0.23 | 90 | 0.65 | MED (Mus musculus [3]): <0.1 mpk; MTD (Mus musculus [4]): 1.5 mpk; Effect (Mus musculus [6]): Active; Effect (Mus musculus [7]): Active; Effect (Mus musculus [8]): Active
CN[C@H](C(=O)N[C@H](C(=O)N(C)[C@H](/C=C(\C)C(=O)O)C(C)C)C(C)(C)C)C(C)(C)c1cccs1 | 162 | 88 | 2 | 92 | 3.9 | MED (Mus musculus [3]): 1 mpk; MTD (Mus musculus [4]): >5 mpk
CN[C@@H](C(=O)N[C@H](C(=O)N(C)[C@H](/C=C(\C)C(=O)O)C(C)C)C(C)(C)C)C(C)(C)c1cccc(C)c1 | 446 | 89 | 7.9 | 88 | 19.9 | –
CN[C@@H](C(=O)N[C@H](C(=O)N(C)[C@H](/C=C(\C)C(=O)O)C(C)C)C(C)(C)C)C(C)(C)c1ccc(C)cc1 | 1070 | 94 | 17 | 95 | 27.5 | –
CN[C@H](C(=O)N[C@H](C(=O)N(C)[C@H](/C=C(\C)C(=O)O)C(C)C)C(C)(C)C)C(C)(C)c1ccc(Cl)cc1 | 53 | 96 | 0.56 | 95 | 1.7 | –
CN[C@H](C(=O)N[C@H](C(=O)N(C)[C@H](/C=C(\C)C(=O)O)C(C)C)C(C)(C)C)C(C)(C)c1ccsc1 | 724 | 96 | 2.1 | 88 | 6.6 | –
CN[C@H](C(=O)N[C@H](C(=O)N(C)[C@H](/C=C(\C)C(=O)O)C(C)C)C(C)(C)C)C(C)(C)c1cc(F)cc(F)c1 | 457 | 84 | 6.2 | 90 | 16.2 | –
CCOC(=O)/C(C)=C/[C@H](C(C)C)N(C)C(=O)[C@@H](NC(=O)[C@H](NC)C(C)(C)c1cccc(C)c1)C(C)(C)C | 3000 | 94 | 263 | 26 | 1700 | –
CN[C@H](C(=O)N[C@H](C(=O)N(C)[C@H](/C=C(\C)C(=O)O)C(C)C)C(C)(C)C)C(C)(C)c1ccccc1 [TALTOBULIN] | 81 | – | 1 | 91 | 2.4 | Effect (Mus musculus [9]): Active; Effect (Mus musculus [10]): Active; Effect (Mus musculus [11]): Active
CN[C@H](C(=O)N[C@H](C(=O)N(C)[C@H](/C=C(\C)C(=O)O)C(C)C)C(C)(C)C)C(C)(C)c1cc(C)cc(C)c1 | 44 | 88 | 0.55 | 85 | 1.23 | –
CN[C@H](C(=O)N[C@H](C(=O)N(C)[C@H](/C=C(\C)C(=O)O)C(C)C)C(C)(C)C)C(C)(C)c1cccc(-c2ccccc2)c1 | 149 | 84 | 1.9 | 86 | 5.4 | –
CN[C@H](C(=O)N[C@H](C(=O)N(C)[C@H](/C=C(\C)C(=O)O)C(C)C)C(C)(C)C)C(C)(C)c1cccc(C(F)(F)F)c1 | 42.7 | 96 | 0.65 | 98 | 1.7 | MED (Mus musculus [3]): 1 mpk; MTD (Mus musculus [4]): >5 mpk
CN[C@H](C(=O)N[C@H](C(=O)N(C)[C@H](/C=C(\C)C(=O)O)C(C)C)C(C)(C)C)C(C)(C)c1cc(C(F)(F)F)cc(C(F)(F)F)c1 | 457 | 93 | 17 | 60 | 19 | –
CCOC(=O)/C(C)=C/[C@H](C(C)C)N(C)C(=O)[C@@H](NC(=O)[C@@H](NC)C(C)(C)c1ccc(C)c(C)c1)C(C)(C)C | 191 | 92 | 9.1 | 49 | 24 | MED (Mus musculus [3]): 0.5 mpk; MTD (Mus musculus [4]): >2 mpk; Effect (Mus musculus [12]): Active; Effect (Mus musculus [13]): Active; Effect (Mus musculus [14]): Active
CN[C@H](C(=O)N[C@H](C(=O)N(C)[C@H](/C=C(\C)C(=O)O)C(C)C)C(C)(C)C)C(C)(C)c1cccc(Cl)c1 | 91 | 88 | 1.14 | 91 | 3.2 | MED (Mus musculus [3]): 0.3 mpk; MTD (Mus musculus [4]): 3 mpk; Effect (Mus musculus [15]): Active; Effect (Mus musculus [16]): inactive
C=Cc1cccc(C(C)(C)[C@H](NC)C(=O)N[C@H](C(=O)N(C)[C@H](/C=C(\C)C(=O)O)C(C)C)C(C)(C)C)c1 | 130 | 90 | 0.86 | 88 | 2 | –
